Activity calls are given as the source filed them. The calls are words filed in the database; no cut-off is given here.
Columns and labels:
HeLa [1] = experiment: Induction of truncated p27 expression in human HeLa cells up to 500 nM after 14 hrs by Western blotting; type: functional, cell-based
Method in brief: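 HeLa cells were exposed for 14 h to 1, 3, 10, 30, 100 and 300 ng ml-1. Cell extracts were immunoblotted for p27 and its C-terminally truncated form p27*, with chemiluminescent read-out.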

HeLa [2] = experiment: Induction of truncated p27 expression in human HeLa cells at 1 to 1000 nM by Western blot analysis; type: functional, cell-based
[3] = target: T1, Splicing factor 3B subunit 2 (Homo sapiens) (UniProt Q13435); experiment: Binding affinity to SAP145 in human HeLa cells at 2 uM by LC-MS/MS analysis; type: cell-based
T1 sequence (whole entry): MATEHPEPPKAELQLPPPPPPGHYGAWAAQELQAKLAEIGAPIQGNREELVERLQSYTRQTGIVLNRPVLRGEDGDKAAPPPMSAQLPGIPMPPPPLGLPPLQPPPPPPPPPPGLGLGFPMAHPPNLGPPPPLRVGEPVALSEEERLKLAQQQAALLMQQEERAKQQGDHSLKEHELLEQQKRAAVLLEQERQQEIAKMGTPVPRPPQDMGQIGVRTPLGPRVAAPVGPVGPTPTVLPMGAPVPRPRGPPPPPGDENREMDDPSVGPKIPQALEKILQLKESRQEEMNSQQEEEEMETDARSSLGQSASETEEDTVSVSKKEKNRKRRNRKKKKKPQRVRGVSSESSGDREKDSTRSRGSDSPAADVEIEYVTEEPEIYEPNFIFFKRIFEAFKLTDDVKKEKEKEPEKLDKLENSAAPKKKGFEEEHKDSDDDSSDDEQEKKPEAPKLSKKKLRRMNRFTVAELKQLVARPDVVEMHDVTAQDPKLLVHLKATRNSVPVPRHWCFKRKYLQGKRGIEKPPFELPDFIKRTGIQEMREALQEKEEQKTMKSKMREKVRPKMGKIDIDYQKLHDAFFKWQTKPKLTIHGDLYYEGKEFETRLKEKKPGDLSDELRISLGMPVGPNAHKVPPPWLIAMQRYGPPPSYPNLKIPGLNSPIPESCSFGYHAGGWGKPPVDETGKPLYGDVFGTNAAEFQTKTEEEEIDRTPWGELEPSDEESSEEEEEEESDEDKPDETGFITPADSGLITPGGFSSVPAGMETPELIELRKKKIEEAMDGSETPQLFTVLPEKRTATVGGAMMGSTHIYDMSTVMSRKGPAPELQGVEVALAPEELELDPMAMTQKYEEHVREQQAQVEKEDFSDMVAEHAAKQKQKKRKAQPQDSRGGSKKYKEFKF

[4] = target: Splicing factor 3B subunit 1 (Homo sapiens) (UniProt O75533); experiment: Binding affinity to SAP155 in human HeLa cells at 2 uM by LC-MS/MS analysis
[5] = target: Splicing factor 3B subunit 3 (Homo sapiens) (UniProt Q15393); experiment: Binding affinity to SAP130 in human HeLa cells at 2 uM by LC-MS/MS analysis
[6] = tested on: SF3b complex (Homo sapiens); experiment: Binding affinity to SF3b SAP155/SAP145/SAP130 complex in human HeLa cells at 2 uM by Western blotting
COS-7 [7] = experiment: Induction of subcellular localization in p27 in african green monkey COS7 cells at 10 ng/ml after 6 hrs by immunofluorescence assay; type: functional, cell-based; conditions: Chlorocebus aethiops
COS-7 [8] = experiment: Induction of subcellular localization in truncated p27 in african green monkey COS7 cells at 10 ng/ml after 6 hrs by immunofluorescence assay; type: functional, cell-based; conditions: Chlorocebus aethiops
HeLa [9] = experiment: Induction of cyclin A expression in human HeLa cells at 100 ng/ml after 14 hrs by Western blotting; type: functional, cell-based
HeLa [10] = experiment: Induction of CDK2 expression in human HeLa cells at 100 ng/ml after 14 hrs by Western blotting; type: functional, cell-based
HeLa [11] = experiment: Induction of CDK4 expression in human HeLa cells at 100 ng/ml after 14 hrs by Western blotting; type: functional, cell-based
HeLa [12] = experiment: Induction of CDK6 expression in human HeLa cells at 100 ng/ml after 14 hrs by Western blotting; type: functional, cell-based
HeLa [13] = experiment: Induction of p16 expression in human HeLa cells at 100 ng/ml after 16 hrs by Western blotting; type: functional, cell-based
Method in brief: (§1)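 HeLa cells grown in DMEM with 10% FBS and treated with FR901464 at 100 ng ml-1 for 16 h. Lysates prepared by sonication in ice-cold IP buffer with protease inhibitors. Proteins separated by SDS-PAGE and immunoblotted with anti-p16, anti-p21 and anti-p27 antibodies; chemiluminescence detection.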

HeLa [14] = experiment: Induction of p27 expression in human HeLa cells at 100 ng/ml after 16 hrs by Western blotting; type: functional, cell-based; method in brief: as §1
HeLa [15] = experiment: Induction of p21 expression in human HeLa cells at 100 ng/ml after 16 hrs by Western blotting; type: functional, cell-based; method in brief: as §1
HEK-293T [16] = experiment: Induction of p27 expression in HEK293T cells at 1 to 100 ng/ml after 14 hrs by immunoblotting; type: functional, cell-based; conditions: Homo sapiens
Method in brief: (§2)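 Human cell lines (HeLa, HEK 293T, MCF7, A549) cultured in DMEM with 10% heat-inactivated FBS. Cells treated with graded FR901464 concentrations for 14 h. Extracts immunoblotted for p27 and the truncated p27* form, with chemiluminescent detection.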

HEK-293T [17] = experiment: Induction of truncated p27 expression in HEK293T cells at 1 to 100 ng/ml after 14 hrs by immunoblotting; type: functional, cell-based; conditions: Homo sapiens; method in brief: as §2
A549 [18] = experiment: Induction of p27 expression in human A549 cells at 1 to 100 ng/ml after 14 hrs by immunoblotting; type: functional, cell-based; method in brief: as §2
A549 [19] = experiment: Induction of truncated p27 expression in human A549 cells at 1 to 100 ng/ml after 14 hrs by immunoblotting; type: functional, cell-based; method in brief: as §2
MCF7 [20] = experiment: Induction of p27 expression in human MCF7 cells at 1 to 100 ng/ml after 14 hrs by immunoblotting; type: functional, cell-based; method in brief: as §2
MCF7 [21] = experiment: Induction of truncated p27 expression in human MCF7 cells at 1 to 100 ng/ml after 14 hrs by immunoblotting; type: functional, cell-based; method in brief: as §2
HeLa [22] = experiment: Induction of p27 expression in human HeLa cells at 100 ng/ml after 14 hrs in presence of […] proteasome inhibitor MG132; type: functional, cell-based
HeLa [23] = experiment: Induction of truncated p27 expression in human HeLa cells at 100 ng/ml after 14 hrs in presence of […] proteasome inhibitor MG132; type: functional, cell-based
[24] = Half life of the compound in culture medium by HPLC analysis; type: physicochemical
[25] = target: Cyclin-dependent kinase 2 (Homo sapiens) (UniProt P24941); experiment: Induction of CDK2 in HEK293T cells transfected with FLAG-tagged p27 at 200 nM by autoradiography; type: cell-based; conditions: HEK-293T
Method in brief: (§3)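 HEK 293T cells were transfected with pcDNA3.1, FLAG-p27 or FLAG-p27*, or were treated with MeOH, FR901464 (20, 200 nM) or SSA (190 nM). CDK2 was immunoprecipitated and its kinase activity read by autoradiography with histone H1 and (gamma-32P)ATP. Associated proteins were detected by western blotting.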

[26] = target: Cyclin-dependent kinase 2 (Homo sapiens) (UniProt P24941); experiment: Induction of CDK2 in HEK293T cells transfected with FLAG-tagged truncated p27 at 200 nM by autoradiography; type: cell-based; conditions: HEK-293T; method in brief: as §3
[27] = target: Cyclin-dependent kinase 2 (Homo sapiens) (UniProt P24941); experiment: Induction of CDK2 in HEK293T cells transfected with FLAG-tagged p27 at 20 nM by Western blot analysis; type: cell-based; conditions: HEK-293T; method in brief: as §3
[28] = target: Cyclin-dependent kinase 2 (Homo sapiens) (UniProt P24941); experiment: Induction of CDK2 in HEK293T cells transfected with FLAG-tagged truncated p27 at 20 nM by Western blot analysis; type: cell-based; conditions: HEK-293T; method in brief: as §3
HEK-293T [29] = experiment: Induction of FLAG-tagged p27 expression in HEK293T cells at 100 ng/ml after 14 hrs by Western blotting; type: functional, cell-based; conditions: Homo sapiens
HeLa [30] = experiment: Induction of p27 expression in human HeLa cells at 1 to 100 ng/ml after 14 hrs by immunoblotting; type: functional, cell-based; method in brief: as §2

Chain of Splicing factor 3B subunit 1 (Homo sapiens) (O75533 whole entry, looked up): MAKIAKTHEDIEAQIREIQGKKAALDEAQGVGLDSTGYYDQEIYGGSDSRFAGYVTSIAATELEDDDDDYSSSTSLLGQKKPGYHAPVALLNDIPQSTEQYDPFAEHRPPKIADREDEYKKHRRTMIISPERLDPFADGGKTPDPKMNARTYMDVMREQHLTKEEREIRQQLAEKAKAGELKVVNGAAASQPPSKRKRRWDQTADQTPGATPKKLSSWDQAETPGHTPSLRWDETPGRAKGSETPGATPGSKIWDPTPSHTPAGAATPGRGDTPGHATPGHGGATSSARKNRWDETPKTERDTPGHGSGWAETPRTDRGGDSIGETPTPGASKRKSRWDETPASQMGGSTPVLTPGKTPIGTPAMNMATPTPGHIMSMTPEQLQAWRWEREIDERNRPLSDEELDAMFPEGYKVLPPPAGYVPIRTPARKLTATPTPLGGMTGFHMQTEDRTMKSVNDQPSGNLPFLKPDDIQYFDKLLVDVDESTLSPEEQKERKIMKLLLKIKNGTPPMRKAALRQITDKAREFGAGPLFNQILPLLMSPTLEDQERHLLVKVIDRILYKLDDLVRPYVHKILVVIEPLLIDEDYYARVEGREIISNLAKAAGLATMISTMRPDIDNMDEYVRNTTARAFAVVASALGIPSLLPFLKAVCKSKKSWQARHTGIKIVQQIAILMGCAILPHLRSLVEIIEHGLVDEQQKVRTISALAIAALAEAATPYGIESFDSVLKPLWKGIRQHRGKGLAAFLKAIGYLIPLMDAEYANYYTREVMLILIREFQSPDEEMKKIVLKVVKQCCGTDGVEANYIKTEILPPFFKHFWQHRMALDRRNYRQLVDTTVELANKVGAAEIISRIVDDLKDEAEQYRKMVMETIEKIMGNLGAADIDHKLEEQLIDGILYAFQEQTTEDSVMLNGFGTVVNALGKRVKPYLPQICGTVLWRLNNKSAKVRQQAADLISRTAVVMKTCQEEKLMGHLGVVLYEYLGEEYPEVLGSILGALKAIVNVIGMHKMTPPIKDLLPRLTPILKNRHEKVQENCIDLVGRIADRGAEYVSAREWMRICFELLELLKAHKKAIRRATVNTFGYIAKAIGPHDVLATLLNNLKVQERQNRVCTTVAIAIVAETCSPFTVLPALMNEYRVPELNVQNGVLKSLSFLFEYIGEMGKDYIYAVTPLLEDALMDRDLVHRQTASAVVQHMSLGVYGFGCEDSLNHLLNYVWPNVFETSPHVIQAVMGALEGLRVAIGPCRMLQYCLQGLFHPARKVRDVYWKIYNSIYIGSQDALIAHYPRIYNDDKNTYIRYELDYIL
Chain of Splicing factor 3B subunit 3 (Homo sapiens) (Q15393 whole entry, looked up): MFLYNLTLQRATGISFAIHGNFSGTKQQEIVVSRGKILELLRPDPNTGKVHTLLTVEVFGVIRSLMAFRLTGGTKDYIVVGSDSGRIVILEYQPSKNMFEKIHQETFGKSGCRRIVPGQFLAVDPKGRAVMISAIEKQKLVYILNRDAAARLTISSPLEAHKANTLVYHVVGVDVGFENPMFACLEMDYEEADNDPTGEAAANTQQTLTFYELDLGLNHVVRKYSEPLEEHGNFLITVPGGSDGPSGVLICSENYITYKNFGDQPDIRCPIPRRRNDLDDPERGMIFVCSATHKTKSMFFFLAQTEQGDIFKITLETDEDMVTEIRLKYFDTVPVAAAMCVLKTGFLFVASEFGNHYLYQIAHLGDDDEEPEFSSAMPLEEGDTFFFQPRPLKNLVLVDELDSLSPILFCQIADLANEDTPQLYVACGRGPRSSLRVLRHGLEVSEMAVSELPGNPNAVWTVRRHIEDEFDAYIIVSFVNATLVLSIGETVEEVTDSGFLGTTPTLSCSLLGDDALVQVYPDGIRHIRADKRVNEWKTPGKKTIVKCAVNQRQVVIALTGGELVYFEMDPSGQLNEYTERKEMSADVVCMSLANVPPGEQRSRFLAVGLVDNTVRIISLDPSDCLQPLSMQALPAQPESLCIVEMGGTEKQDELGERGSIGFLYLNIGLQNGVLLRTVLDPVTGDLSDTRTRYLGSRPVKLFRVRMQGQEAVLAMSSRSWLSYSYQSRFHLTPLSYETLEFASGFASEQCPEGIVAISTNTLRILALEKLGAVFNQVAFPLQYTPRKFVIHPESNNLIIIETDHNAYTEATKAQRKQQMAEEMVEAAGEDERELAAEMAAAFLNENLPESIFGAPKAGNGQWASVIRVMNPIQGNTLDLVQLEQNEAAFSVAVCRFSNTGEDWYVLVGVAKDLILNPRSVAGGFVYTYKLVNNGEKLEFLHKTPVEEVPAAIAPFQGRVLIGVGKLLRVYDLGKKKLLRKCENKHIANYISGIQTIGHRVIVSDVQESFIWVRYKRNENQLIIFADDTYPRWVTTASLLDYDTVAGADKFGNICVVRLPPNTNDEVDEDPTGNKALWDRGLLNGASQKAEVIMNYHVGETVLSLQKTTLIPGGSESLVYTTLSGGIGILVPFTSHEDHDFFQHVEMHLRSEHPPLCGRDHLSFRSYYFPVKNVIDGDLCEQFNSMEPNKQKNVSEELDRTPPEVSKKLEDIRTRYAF

CO[C@]1(C)C[C@@]2(CO2)[C@H](OC(C)=O)[C@@H](/C=C/C(C)=C/C[C@@H]2O[C@H](C)[C@H](NC(=O)/C=C\[C@H](C)OC(C)=O)C[C@@H]2C)O1
Activity (HeLa [1]): inactive

CC(=O)O[C@@H](C)/C=C\C(=O)N[C@@H]1C[C@H](C)[C@H](C/C=C(C)/C=C/[C@H]2O[C@](C)(OCCNC(=O)CCCCCNC(=O)CCCCCNC(=O)CCCC[C@@H]3SC[C@@H]4NC(=O)N[C@@H]43)C[C@@]3(CO3)[C@@H]2O)O[C@@H]1C
Activity (HeLa [2]): Active | Activity [3]: Active | Activity [4]: Active | Activity [5]: Active | Activity [6]: Active

CCC(=C/[C@H](C)C/C=C/C(C)=C/[C@@H](C)C(=O)[C@@H](C)[C@H](O)[C@@H](C)C/C(C)=C/C(=O)O)/C=C/[C@@H]1OC(=O)C=C[C@@H]1C
Activity (COS-7 [7]): Active | Activity (COS-7 [8]): Active

CC(=O)O[C@@H](C)/C=C\C(=O)N[C@@H]1C[C@H](C)[C@H](C/C=C(C)/C=C/[C@H]2O[C@](C)(O)CC3(CO3)[C@@H]2O)O[C@@H]1C (single isomer, unassigned)
Activity (HeLa [9]): Active | Activity (HeLa [10]): Active | Activity (HeLa [11]): Active | Activity (HeLa [12]): Active | Activity (HeLa [13]): Active | Activity (HeLa [14]): Active | Activity (HeLa [15]): Active | Activity (HEK-293T [16]): Active | Activity (HEK-293T [17]): Active | Activity (A549 [18]): Active | Activity (A549 [19]): Active | Activity (MCF7 [20]): Active | Activity (MCF7 [21]): Active | Activity (HeLa [22]): Active | Activity (HeLa [23]): Active | half-life [24]: 45 min | Activity [25]: Active | Activity [26]: inactive | Activity [27]: inactive | Activity [28]: inactive | Activity (HEK-293T [29]): Active | Activity (HeLa [30]): Active

Source: ChEMBL document CHEMBL1221204, “Spliceostatin A targets SF3b and inhibits both splicing and nuclear retention of pre-mRNA” (Nat Chem Biol, 2007)
